In ChEMBL document CHEMBL1147153, “Development of ruthenium antitumor drugs that overcome multidrug resistance mechanisms” (J Med Chem, 2007):
Active and inactive are the calls of the source. The calls are words filed in the database; no cut-off is given here.

What was measured:
T47D = test: Cytotoxicity against human T47D cells by MTT assay; type: cell-based
Method in brief: (§1)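 Cells plated 24 h, then exposed 72 h to compound at 1-300 µM. Compound was diluted from a fresh DMSO stock (20 mM for A549, HT29, T47D; 10 mM for TS/A, HBL-100) into 5%-serum medium, with at most 0.5% or 1% v/v DMSO respectively. Growth media: DMEM (A549, HT29, T47D), McCoy's 5A (HBL-100). MTT (5 mg/mL in PBS, 2.5 µL/100 µL medium) was added for 2 h at 37 °C; formazan dissolved in DMSO and read at OD 570 nm.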

TS/A = test: Cytotoxicity against […] TS/A cells by MTT assay; type: cell-based; conditions: Mus musculus; method in brief: as §1
A549 [1] = test: Cytotoxicity against human A549 cells by MTT assay; type: cell-based; method in brief: as §1
HT-29 = test: Cytotoxicity against human HT29 cells by MTT assay; type: cell-based; method in brief: as §1
[2] = Cytotoxicity against human HBL100 cells by MTT assay; type: cell-based; conditions: HBL-100; method in brief: as §1
P-gp (ABCB1) = P-gp (ABCB1) (Homo sapiens, UniProt P08183); test: Inhibition of P-gp in A549 cells at 80 uM by calcein-AM uptake assay relative to verapamil; type: cell-based; conditions: probe calcein-AM
Method in brief: (§2)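 A549 Pgp activity: cells washed in Hanks salt solution with 10 mM HEPES, preincubated 30 min in that buffer, then 15 min with compound. Calcein-AM (1 µM final) added for a further 60 min; uptake stopped on ice, cells washed cold and lysed 15 min in 1% Triton X-100/PBS. Calcein fluorescence read at ex 485/em 530 nm; reported as F2.0 (concentration doubling baseline fluorescence) or inhibition at 80 µM relative to verapamil.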

A549 [3] = test: Inhibition of P-gp in A549 cells assessed as drug concentration required to double baseline fluorescence level by calcein-AM uptake assay; type: cell-based; conditions: Homo sapiens; method in brief: as §2
A549 [4] = test: Drug accumulation in human A549 cells after 1 hrs; type: functional, cell-based
Method in brief: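 A549 cells grown on slides were exposed to 100 µM compound for 0.5-4 h, PBS-washed, fixed 5 min in 4% buffered paraformaldehyde, and imaged by fluorescence microscopy under 365 nm irradiation with a 1 s exposure.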

Sequence of P-gp (ABCB1) (P08183 whole entry): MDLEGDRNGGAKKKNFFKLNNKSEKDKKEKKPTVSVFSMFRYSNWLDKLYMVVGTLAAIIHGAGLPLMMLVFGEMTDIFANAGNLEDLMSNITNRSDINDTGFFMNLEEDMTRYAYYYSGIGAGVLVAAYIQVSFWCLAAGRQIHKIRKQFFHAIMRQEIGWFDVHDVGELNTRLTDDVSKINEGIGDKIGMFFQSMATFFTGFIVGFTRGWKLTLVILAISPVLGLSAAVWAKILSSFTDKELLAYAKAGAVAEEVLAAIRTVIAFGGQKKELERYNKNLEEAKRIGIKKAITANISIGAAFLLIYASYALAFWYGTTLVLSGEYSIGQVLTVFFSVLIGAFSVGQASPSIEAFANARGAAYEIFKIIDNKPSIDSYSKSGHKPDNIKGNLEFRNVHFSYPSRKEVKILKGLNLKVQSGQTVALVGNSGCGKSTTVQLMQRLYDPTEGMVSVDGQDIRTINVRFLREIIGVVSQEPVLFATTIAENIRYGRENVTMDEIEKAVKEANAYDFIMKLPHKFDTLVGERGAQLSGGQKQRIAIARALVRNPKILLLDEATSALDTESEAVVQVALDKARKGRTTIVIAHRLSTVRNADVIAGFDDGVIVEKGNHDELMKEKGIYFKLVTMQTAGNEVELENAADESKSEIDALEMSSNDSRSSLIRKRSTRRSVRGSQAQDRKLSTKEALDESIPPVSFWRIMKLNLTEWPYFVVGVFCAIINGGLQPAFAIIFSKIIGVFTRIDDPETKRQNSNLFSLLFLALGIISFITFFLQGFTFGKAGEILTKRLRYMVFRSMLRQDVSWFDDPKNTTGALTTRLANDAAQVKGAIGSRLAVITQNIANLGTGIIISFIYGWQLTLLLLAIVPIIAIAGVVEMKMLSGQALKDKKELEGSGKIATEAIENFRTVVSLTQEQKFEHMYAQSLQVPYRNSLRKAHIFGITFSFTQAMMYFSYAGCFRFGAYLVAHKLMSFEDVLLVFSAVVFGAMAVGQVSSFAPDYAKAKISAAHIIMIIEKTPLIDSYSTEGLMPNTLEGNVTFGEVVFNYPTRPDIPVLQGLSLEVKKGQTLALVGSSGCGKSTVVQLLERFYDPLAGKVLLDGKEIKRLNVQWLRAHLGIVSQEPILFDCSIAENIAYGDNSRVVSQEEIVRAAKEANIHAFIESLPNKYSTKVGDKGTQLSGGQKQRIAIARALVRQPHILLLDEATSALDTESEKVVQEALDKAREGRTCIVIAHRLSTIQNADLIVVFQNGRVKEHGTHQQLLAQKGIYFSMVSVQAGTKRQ

SMILES | inhibition at 80 µM (P-gp (ABCB1)) [%] | IC50 (T47D) [µM] | IC50 (TS/A) [µM] | IC50 (A549 [1]) [µM] | IC50 (HT-29) [µM] | IC50 [2] [µM] | Activity (A549 [3]) [µM] | Activity (A549 [4])
O=C(CCl)N1c2ccccc2Oc2ccccc21 | – | 7 | 40 | > 100 | 11 | 29 | – | –
COc1ccc(CCN(C)CCCC(C#N)(c2ccc(OC)c(OC)c2)C(C)C)cc1OC (stereo not drawn) | – | – | – | – | – | – | 7 | –
O=C(Cn1ccnc1)N1c2ccccc2Oc2ccccc21 [PHENOXIMID] | 24 | 95 | 30 | > 100 | 17 | 23 | > 100 | –

Further lines, with some results ahead:

inhibition at 80 µM (P-gp (ABCB1)) [%] | SMILES | IC50 (T47D) [µM] | IC50 (TS/A) [µM] | IC50 (A549 [1]) [µM] | IC50 (HT-29) [µM] | IC50 [2] [µM] | Activity (A549 [3]) [µM] | Activity (A549 [4])
18 | c1ccc2c(-n3ccnc3)c3ccccc3cc2c1 | 34 | 101 | 75 | 45 | 221 | > 100 | Active
65 | O=C(Cn1cnc2ccccc21)N1c2ccccc2Oc2ccccc21 [PHENOXBENZIMID] | 91 | 51 | 75 | 33 | > 100 | 23 | –
